SIAE primary: human SIAE inhibition, primary screen; AID 1053197; inhibition, % at 9.66 µM; SIAE FP-Rh probe binding, fluorescence polarization; Q9HAT2; 370,000 compounds, 0.69% hits;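 active means inhibition above a cutoff: mean of compounds within the control limits plus 3 SD of those, cut at about 17% in these data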;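 further: 0% = plate median of compound wells and 100% = probe without SIAE protein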
Target sequence (Q9HAT2 whole entry, looked up): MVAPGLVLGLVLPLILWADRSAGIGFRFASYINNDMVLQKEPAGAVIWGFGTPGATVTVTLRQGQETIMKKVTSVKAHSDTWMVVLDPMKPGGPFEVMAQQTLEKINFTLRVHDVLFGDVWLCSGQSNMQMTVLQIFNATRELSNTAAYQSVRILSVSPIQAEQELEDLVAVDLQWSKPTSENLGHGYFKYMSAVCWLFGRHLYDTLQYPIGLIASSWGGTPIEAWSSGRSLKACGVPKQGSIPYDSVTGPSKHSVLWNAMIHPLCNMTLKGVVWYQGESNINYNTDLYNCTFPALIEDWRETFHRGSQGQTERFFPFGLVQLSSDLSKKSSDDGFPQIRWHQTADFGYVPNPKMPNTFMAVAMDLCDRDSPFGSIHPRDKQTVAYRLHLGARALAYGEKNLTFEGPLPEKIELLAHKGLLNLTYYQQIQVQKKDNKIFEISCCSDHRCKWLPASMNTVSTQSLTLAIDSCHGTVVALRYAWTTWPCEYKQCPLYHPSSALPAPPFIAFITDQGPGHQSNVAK
HTRA1 inh: HTRA1 (human) protease inhibition | inhibition, % at 5.96 µM | 340,000 compounds, 0.5% hits | recombinant HTRA1, FP-rhodamine activity-based probe, fluorescence polarization | Q92743; in the data active means inhibition above about 36%;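 further: 0% = enzyme with DMSO and 100% = wells lacking enzyme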
ARNT-TACC3 inh: disrupts binding between human ARNT and TACC3. 390,000 compounds, 0.66% hits. Q9Y6A5. AlphaScreen His-ARNT PAS-B/GST-TACC3 binding, luminescence; TACC3 fragment carries E629A point mutation. inhibition, % at 9.99 µM. AID 623870;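 active means mean inhibition of replicates at least 50% and at least half of replicates each reaching 50%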;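 further: 0% = complete ARNT plus TACC3 wells and 100% = ARNT alone without TACC3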
mABHD4 FP: inhibitors of mouse ABHD4. Q8VD66. purified mABHD4, FP-Rh probe fluorescence polarization. inhibition, % at 8.92 µM. 370,000 compounds, 0.54% hits;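 active means inhibition exceeding the mean over every tested compound plus 3 SD, cut at about 30% in these data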;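 further: 0% = plate median of compound wells and 100% = S159A mutant with DMSO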
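System: mouse ABHD4 enzyme, wild type / Medium: HEPES pH 7.0, NaCl, Pluronic buffer / Reagent: FP-Rh activity-based fluorescent probe / Control set: S159A mutant high control, sample median low control / Detection: fluorescence polarization with parallel and perpendicular emission, 525/598 nm / Schedule: 45 min + 60 min at 25 °C / Compound dosing: 8.92 µM, single dose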
TCR CD3 inh: inhibitors of human TCR-CD3 interaction | TAMRA-labeled TCR probe fluorescence, biochemical | inhibition, % at 9.4 µM | 360,000 compounds, 0.37% hits | AID 651800; in the data active means inhibition above about 19%;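 further: recombinant mutant TCR 2C K166C tagged with TAMRA read by polarization; 0% = receptor in buffer alone and 100% = receptor with positive control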
ARNT Alpha ctr: interferes with AlphaScreen signal, flagging false ARNT-TACC3 hits | shares compounds with ARNT-TACC3 inh | His-ARNT PASB-GST AlphaScreen artifact counter-screen, luminescence | AC50, µM (doses to about 68 µM), for the others: top-dose activity change, negative = signal decrease | 1,200 compounds, 50% hits | AID 651705;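 active means every separate test run was called active for a drop in luminescence, with AC50 within twice the top valid dose, actives reach about 71 µM in these data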
* hit, by the source's call; / = not tested or not shown; + = active, no number; [ ] = remark or other dose. Shown are actives, neighbours in structure and some others; about 1.8% of the full set was active somewhere.

SMILES	SIAE primary	HTRA1 inh	ARNT-TACC3 inh	mABHD4 FP	TCR CD3 inh	ARNT Alpha ctr
CC(=O)Nc1ccc(C(=O)CN2C(=O)NC3(CCCCCC3)C2=O)c(F)c1	-4	-4	-7	-4	-2	/
CC(Oc1cccc(Cl)c1)C(=O)Nc1nc(-c2ccccn2)cs1 (stereo unspecified)	-7	3	53*	-9	5	-18%
c1ccc(-c2nnc(SCc3nc4ccccc4[nH]3)n2Cc2ccco2)nc1	0	2	61*	-3	8	-11%
CN1CCC(n2[nH]c(-c3ccccc3)c(Cc3ccccc3)c2=O)CC1	1	3	+	2	-4	-7%
O=C(NN=C1CCCC1)c1ccc(O)cc1O	10	1	48*	4	7	-6%
COc1ccc(OC)c(NC(=O)Nc2nc(C(N)CCc3ccccc3)cs2)c1 (stereo unspecified)	6	/	/	22	-3	/
COc1ccc(OC)c(/C=N/NC(=O)C(=O)N2CCCC2)c1	-6	-3	-20	3	-5	/
Cc1cccc(S(=O)(=O)N[C@H]2CC[C@@H](CCn3cc(-c4ccccn4)nn3)O[C@@H]2CO)c1	/	/	102*	/	/	44µM*
CC(C)NC(=O)N(C)C[C@H]1Oc2ccc(NC(=O)Nc3ccc(C(F)(F)F)cc3)cc2CC(=O)N([C@H](C)CO)C[C@H]1C	/	/	17	/	/	/
CC(C)NC(=O)Nc1ccc2c(c1)C(=O)N([C@@H](C)CO)C[C@H](C)[C@@H](CN(C)C(=O)CCC(F)(F)F)OCCCC[C@H](C)O2	/	/	-5	/	/	/
COc1ccc(NC(=O)N[C@@H]2C=C[C@@H](CC(=O)NC3CCCCC3)O[C@@H]2CO)cc1	/	/	-8	/	/	/
COc1ccc(CN(C)C[C@@H]2Oc3c(NS(=O)(=O)c4ccc(Cl)cc4)cccc3C(=O)N([C@@H](C)CO)C[C@H]2C)cc1	/	/	-5	/	/	/
CCCCCc1cc(=O)oc2c(C(CCN(CC)CC)c3ccc(N(C)C)cc3)c(OC)cc(OC)c12 (stereo unspecified)	1	17	50*	22	7	12µM*
CN(C)C(=O)[C@@H]1[C@@H](CO)[C@@H]2Cn3c(ccc(C4=CCCCC4)c3=O)[C@@H]2N1Cc1ccc2c(c1)OCO2	/	/	3	/	/	/
O=C(NC[C@H]1[C@H](c2ccccc2)[C@H](CO)N1Cc1ccccn1)C1CCC1	/	/	38*	/	/	-14%[42 µM]
CN(C(=O)CN1C(=O)NC(c2ccccc2)(c2ccccc2)C1=O)C1CCS(=O)(=O)C1 (stereo unspecified)	2	9	-6	3	0	/
CC(=O)NC(c1ccco1)c1cc(F)c2cccnc2c1O (stereo unspecified)	8	29	58*	11	1	45µM*
O=C(Nc1ccccc1C(=O)Nc1ccccc1C(=O)O)c1ccccc1	-28	-73	74*	-16	-6	26µM*
CCCNC(=O)N(C)C[C@H]1Oc2cc(C#CC3CC3)ccc2S(=O)(=O)N([C@@H](C)CO)C[C@H]1C	/	/	-43	/	/	/
Cc1[nH][nH]c(=O)c1C(c1ccc(Cl)cc1)c1c(C)[nH][nH]c1=O	6	7	18*	-1	1	5%
CCOC(=O)/C(=N/Nc1ccccc1OC)N1CCCc2ccccc21	6	2	34*	-4	4	44µM*
C[C@H]1CCCCO[C@H](CN(C)C(=O)Nc2ccc(F)cc2)[C@@H](C)CN([C@@H](C)CO)C(=O)c2cc(NS(=O)(=O)c3ccc(Cl)cc3)ccc2O1	/	/	+	/	/	-36%[38 µM]
COc1cccc(S(=O)(=O)N[C@@H]2CC[C@@H](CCn3cc(-c4ccccc4)nn3)O[C@H]2CO)c1	/	/	-2	/	/	/
O=C(N[C@@H]1CC[C@H](CCn2cc(-c3ccccn3)nn2)O[C@H]1CO)c1ccc(F)cc1	/	/	43*	/	/	43µM*
COc1ccccc1C#Cc1cnc2c(c1)C(=O)N([C@@H](C)CO)C[C@H](C)[C@@H](CN(C)C(C)=O)O2	/	/	1	/	/	/
SMILES	SIAE primary	HTRA1 inh	ARNT-TACC3 inh	mABHD4 FP	TCR CD3 inh	ARNT Alpha ctr
O=C(O)CSc1cccc2cccnc12	0	-5	60*	10	-5	-18%
O=C(CN1C(=O)CCC1=O)Nc1nc(-c2ccccn2)cs1	-2	-1	59*	-6	-6	34µM*
CN(C)CCCNC(=O)C[C@@H]1CC[C@H]2[C@@H](COc3ccc(NC(=O)C4CCC4)cc3C(=O)N2C)O1	/	/	0	/	/	/
C=CCc1cccc(/C=N/NC(=O)CNc2ccccc2)c1O	6	5	0	8	2	/
CC(C)N(C[C@H]1N[C@H](CO)[C@@H]1c1ccccc1)C(=O)CN1CCOCC1	/	/	-10	/	/	/
CSCCC(=O)Nc1nc(-c2ccccn2)cs1	7	0	58*	3	-7	71µM*
COc1ccc(O)c(/C=N\NC(=O)CCn2nnc3ccccc32)c1	0	1	51*	-5	2	-8%
CC(C)NC(=O)N(C)C[C@@H]1OCCCC[C@H](C)Oc2ccc(NS(=O)(=O)c3ccccc3)cc2C(=O)N([C@H](C)CO)C[C@@H]1C	/	/	-10	/	/	/
OC1C2(Cc3ccccc3)CN3CCN(C2)CC1(Cc1ccccc1)C3 (stereo unspecified)	-2	7	-1	-8	0	/
CC(C)NC(=O)Nc1ccc2c(c1)CC(=O)N([C@H](C)CO)C[C@@H](C)[C@@H](CN(C)Cc1ccc(Oc3ccccc3)cc1)O2	/	/	+	/	/	71µM*
O=C(O)c1cc(Cl)c2c(c1)[C@@H]1C=CC[C@@H]1[C@H](c1ccc(S(=O)(=O)N3CCOCC3)cc1)N2	/	23	1	/	/	/
N#Cc1c(NC(=O)C2CC(c3c(F)cccc3Cl)=NO2)sc2c1CCC2 (stereo unspecified)	0	-34	1	-4	5	/
CC=Cc1ccc2n(c1=O)C[C@H]1[C@H](CO)[C@@H](C(=O)NCC)N(Cc3ccccc3Cl)[C@@H]21 (mixture of isomers)	/	/	1	/	/	/
O=S(=O)(N[C@H]1CC[C@@H](CCn2cc(-c3ccccn3)nn2)O[C@H]1CO)c1cccc(Cl)c1	/	/	70*	/	/	32µM*
CO[C@H]1CN(C)C(=O)c2cc(NS(C)(=O)=O)ccc2OC[C@H](C)N(S(C)(=O)=O)C[C@H]1C	/	/	-17	/	/	/
O=C(O)/C=C\C(=O)Nc1ccccc1C(=O)N1CCN(c2ccc(Cl)cc2)CC1	-1	3	2	-4	-4	/
COCCNc1nc(Oc2ccc(NC(C)=O)cc2)c2sc(-c3ccccc3)cc2n1	-10	/	/	-7	5	/
COc1ccc(C2C(C#N)=C(N)Oc3c2ccc2cccnc32)cc1OC (stereo unspecified)	8	6	62*	6	-2	-26%
O=C(C[C@@H]1CC[C@H]2[C@@H](COC[C@H](O)CN2Cc2cc(F)ccc2F)O1)N[C@@H]1CCN(Cc2ccccc2)C1	/	/	3	/	/	/
O=C(NC1CCCC1)[C@H]1[C@H](CO)[C@H]2Cn3c(ccc(-c4ccccc4)c3=O)[C@@H]1N2CCc1ccccc1	/	/	8	/	/	/
C[C@H](CO)N1C[C@H](C)[C@H](CN(C)C(=O)Nc2cccc3ccccc23)Oc2ccc(N(C)C)cc2CC1=O	/	/	-2	/	/	/
O=C(O)c1ncn(Cc2ccccc2)c1C(=O)O	-5	0	62*	1	2	-23%

Bioassay records deposited in PubChem by several laboratories.
